# Measurements reported in PubChem BioAssay.
# Values without a mark were called inactive. Results filed as inconclusive are left out. The source made the active and inactive calls.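 The calls were made as follows, unless noted: active = inhibition over a set limit, the all-compound mean plus 3 SD, in both replicate runs; inconclusive = over that limit in just one replicate run; inactive = at or under that limit in both runs.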
# Columns and labels:
# [1] = S. cerevisiae growth inhibition in permissive medium (OD615), pilot counter-assay for S. cerevisiae lifespan shortening project, permissive growth control (AID 705;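 active = growth inhibition above 25% in both replicates, a cutoff set 3 SD above the mean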); conditions: OD615, 24 h, at 10 µM, active compounds read high
# How it was run: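 Timing: 24 h exposure, 30 °C / Material: Saccharomyces cerevisiae strain carrying genetically modified DeaD replicative-lifespan system / Signal: OD at 615 nm / Compound: 10 µM single dose, 0.25% DMSO / Medium: SC raffinose/galactose permissive medium / Evaluation: reduction in yeast growth (OD615)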
# [2] = S. cerevisiae growth inhibition in restrictive medium, OD615, pilot screen, restrictive growth control, yeast lifespan reduction project (AID 706;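 active = growth inhibition above a set limit, 3 SD over mean compound inhibition, in both replicates, cut at about 43% in these data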;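 also: modified DeaD lifespan yeast strain shifted to restrictive glucose medium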); conditions: OD615, 48 h, at 10 µM, active compounds read high
# How it was run: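 System: Engineered S. cerevisiae DeaD strain | Detection: OD615 | Buffer or medium: CSMM-D glucose medium | Doses: 10 µM compound, 0.25% DMSO | Timing: 4 h pre-growth plus 48 h compound exposure, 30 °C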
# [3] = doxorubicin toxicity protection in MRP-1 cells – H69AR cells, CellTiter-Glo, duplicate, MRP-1 activator project, pilot screen (AID 807;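 active = viability increase at or above a cutoff of the median across tested compounds plus 3 SD, cut at about 8.5% in these data, passing the limit was not always enough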;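 also: compound pretreatment 18-22 h then 72 h combined with doxorubicin; 0% = doxorubicin alone and 100% = vehicle without doxorubicin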); conditions: H69AR viability with doxorubicin, CellTiter-Glo luminescence; at 10 µM; active compounds read high
# [4] = viability of HCT116 without oncogenic beta-catenin – human colon tumor cells, pilot screen (AID 823;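 active = cell viability at or below a set limit in both duplicate runs, the limit being the all-compound median minus 4 SD, cut at about 23% in these data, passing the limit was not always enough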;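 also: 0% = wells killed by 20 µM Hyamine and 100% = untreated DMSO cell wells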); conditions: HCT116 beta-catenin knockout viability, CellTiter-Glo, 60 h; at 10 µM; active compounds read low
# [5] = viability of PTEN-null HCT116 cells – cell-based, HCT116 clonal line, CellTiter-Glo, pilot screen (AID 824;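 active = viability at or below 27.92% in each of two runs, the all-compound median minus 4 SD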;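 also: 0% = 20 µM Hyamine control and 100% = vehicle cell control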); conditions: HCT116 PTEN-deleted viability, 60 h, at 10 µM, active compounds read low
# [6] = RAM pathway blockade in budding yeast – dse1pr::URA3 reporter, 5-FOA selection, pilot screen (AID 869);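 also: 0% = DMSO wells with no growth and 100% = 10 µM 1-NA-PP1 with full growth; RAM network block rescues cells from 5-FOA so hits raise OD615 growth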; conditions: S. cerevisiae dse1pr::URA3 5-FOA growth, OD615, 2 d; at 10 µM; active compounds read high; strain carries analog-sensitive mutant Cbk1 kinase
# [7] = RAM signaling pathway blockade in yeast – S. cerevisiae, Pdr1DBD-CYC8 efflux-inhibited sensitized strain, primary screen (AID 1298;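 active = RAM network inhibition above 8.4% in each of two replicates, 3 SD over the compound average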;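 also: 0% = DMSO untreated cells without growth and 100% = 10 µM 1-NA-PP1 full growth; higher means more yeast growth rescued from 5-FOA killing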); conditions: S. cerevisiae cbk1-as DSE1-URA3 strain, 5-FOA growth OD615, 2 d; at 50 µM; active compounds read high
SMILES,growth inhibition [1] [%],growth inhibition [2] [%],viability increase [3] [%],viability [4],viability [5],inhibition [6] [%],RAM network inhibition [7] [%]
Cc1cc(NC(=O)CSc2cn(CCNC(=O)c3ccccc3)c3ccccc23)no1,-3.29,-0.585,-0.97,88.1%,88.7%,3.04,6.89
CN(Cc1ccccc1)C(=O)CCC(=O)N(C)Cc1ccccc1,-1.99,4.61,-0.27,103%,90.2%,0.97,-0.11
Nc1nc(-c2ccc3c(c2)CCCC3)cs1,2.05,29.1,-0.58,86.2%,88.2%,0.275,2.64
COc1ccccc1C(=O)Nc1nnc(-c2ccc(Cl)cc2)o1,-2.96,1.53,-1.3,103%,98.1%,0.395,-0.25
CCn1c(=O)cc(OCC(=O)Nc2ccccc2C#N)c2ccccc21,-22.1,-8.12,-1.86,95.1%,94.7%,2.12,4.46
CC(/C=C/c1ccccc1)=N/O,-2.33,2.71,0.26,98.3%,106%,-0.595,4.55
CCc1ccc(Cn2nnc(C(=O)Nc3cccc(C)c3)c2N)cc1,-7.21,-2.92,-0.67,102%,95.9%,3.39,8.18
Cn1cc(SCC(=O)Nc2ccc3c(c2)OCO3)c2ccccc21,-6.75,-9.39,-2.72,100%,92.9%,1.69,2.23
COCCNS(=O)(=O)c1ccc(C2CNC(=O)C2)cc1 (configuration not stated),-7.18,-6.89,-1.08,110%,104%,2.2,-1.51
CCOC(=O)N1CCN(CC(=O)c2ccc3c(c2)CCN3C(C)=O)CC1,0.355,-1.94,-1.31,100%,96.6%,2.14,6.23
CCOc1ccccc1C1CC(c2ccccc2)Nc2nc(N)nn21 (configuration not stated),-1.36,8.93,-1.31,97.2%,88.2%,2.27,2.72
COc1ccc(N(CC(=O)Nc2nccs2)S(=O)(=O)c2c(C)nn(C)c2C)cc1,-18.2,-6.82,-3.77,93%,87.5%,3,3.8
C=CCn1c(=N)n(CC(O)COc2ccc(OC)cc2)c2ccccc21 (configuration not stated),-10.9,1.67,-4.96,64.8%,69%,-0.445,-0.51
Cc1cc(-c2ccco2)n(CC(=O)NCc2ccco2)n1,-3.72,-9.28,-2.82,100%,100%,0.355,2.47
C=CCn1cc(C(=O)N2CCN(C)CC2)c(=O)c2cc(S(=O)(=O)N3CCCC3)ccc21,-6.54,-12.6,-0.09,105%,106%,0.73,3.9
Cn1c(=O)oc2cc(S(=O)(=O)NCCCN3CCCC3=O)ccc21,-7.4,-6.43,-2.65,99%,98.7%,0.615,0.74
Cn1c(=O)c2c(SCc3cccnc3)nc(C3CC3)nc2n(C)c1=O,1.77,-1.23,0.27,94.5%,83.4%,-0.18,-1.65
O=C(Cc1ccccc1)NCCn1ccc2ccccc21,-10.7,-13.2,-1.79,94.6%,88.8%,0.01,3.55

SMILES,growth inhibition [1] [%],growth inhibition [2] [%],viability increase [3] [%],viability [4],viability [5],inhibition [6] [%],RAM network inhibition [7] [%]
O=C(NCc1ccccc1Cl)c1cnc2n(c1=O)CCS2,3.67,0.685,-0.78,99.9%,96.9%,0.995,-0.68
COc1ccc(-c2[nH]ncc2-c2cnc(C)s2)c(O)c1,-13.3,-13,-1.25,99.2%,98.9%,2,2.98
COc1ccc(Cl)cc1NC(=O)Cn1c(=O)n2nc(C)nc2c2ccccc21,-7.69,3.31,-7.15,90.9%,87.8%,0.175,6.46
CCOC(=O)N1CCN(C(=O)CSc2nnc(-c3ccc(C)c(C)c3)o2)CC1,-1.67,1.73,-2.44,111%,97.4%,2.31,4.67
O=C(O)C1CCCN1S(=O)(=O)c1ccc(Cl)c(Cl)c1 (configuration not stated),-5.33,-3.77,-1.74,98.6%,106%,-0.11,1.89
O=C(NCc1ccccn1)C1CCN(S(=O)(=O)N2CCCC2)CC1,-5.04,-10,-0.46,109%,95.7%,0.3,3.61
CC(=O)Nc1ccc(S(=O)(=O)N2CCN(c3nc(NC4CCCC4)c4ccccc4n3)CC2)cc1,0.72,-1.39,-8.11,1.42% (active),1.7% (active),1.15,3.62
COc1cc(C2N(c3ccccc3)CCN2c2ccccc2)ccc1OC(C)=O,-18.8,-13.6,0.59,96.3%,94.5%,0.44,2.35
CC1CCCC(NC(=O)c2ccc3c(c2)N(Cc2ccccc2)C(=O)CS3=O)C1C (configuration not stated),0.145,4.42,-3.1,70.8%,62.5%,0.69,5.92
CC(=O)c1ccc(OCC(O)CN2CCN(c3ccccn3)CC2)cc1 (configuration not stated),2.13,4.88,0.37,102%,103%,1.18,2.51
CCOC(=O)N1CCN(C(=O)CN(c2cc(C(F)(F)F)ccc2Cl)S(C)(=O)=O)CC1,0.24,9.28,-1.79,103%,99%,-0.91,-0.25
COc1ccc(CNC(=O)CS(=O)Cc2nc(-c3ccccc3C)oc2C)cc1 (configuration not stated),-3.65,10.4,-0.34,96.7%,101%,0.275,1.98
CCOC(=O)C1=C(C)NC(=O)NC1c1ccc(N(C)C)cc1 (configuration not stated),-12.3,-5.65,-2.7,96.9%,92.9%,2.35,5.85
CCOC(=O)N1CCc2c(sc(NC(C)=O)c2C(N)=O)C1,-5.06,-16.1,-1.9,103%,99.3%,1.6,0.58
CCCc1cc(C(=O)Nc2sc(C)c(CC)c2C#N)no1,-6.42,-11.2,2.26,102%,101%,1.42,0.53
COc1ccc(S(=O)(=O)N2CC(C)N(S(=O)(=O)c3ccc(OC)cc3)CC2C)cc1 (configuration not stated),-4.74,0.035,-2.77,93.2%,102%,1.73,5.94
Cc1ccc(NC(=O)CSc2nnc(Cc3cccn3C)n2-c2ccc(F)cc2)c(C)c1,4.68,8.61,-3.99,93.2%,81.2%,2.25,2.03
CCn1cc(C(=O)OCC(=O)Nc2c(C)n(C)n(-c3ccccc3)c2=O)c(=O)c2ccc(C)nc21,-11.8,-0.91,-0.65,97.6%,95%,0.195,0.21
